Laboratory results taken from ChEMBL document CHEMBL1127483, “Synthesis and structure activity relationships of cis- and trans-2,3,4,4a,9,9a-hexahydro-1H-indeno[2,1-c]pyridines for 5-HT receptor subtypes” (J Med Chem, 1994).

Tests used:
[1] = biological target: T1, 5-hydroxytryptamine receptor 1A (Rattus norvegicus, UniProt P19327); assay: Binding affinity for 5-hydroxytryptamine 1A receptor with [3H]5-HT
T1 sequence (P19327 whole entry): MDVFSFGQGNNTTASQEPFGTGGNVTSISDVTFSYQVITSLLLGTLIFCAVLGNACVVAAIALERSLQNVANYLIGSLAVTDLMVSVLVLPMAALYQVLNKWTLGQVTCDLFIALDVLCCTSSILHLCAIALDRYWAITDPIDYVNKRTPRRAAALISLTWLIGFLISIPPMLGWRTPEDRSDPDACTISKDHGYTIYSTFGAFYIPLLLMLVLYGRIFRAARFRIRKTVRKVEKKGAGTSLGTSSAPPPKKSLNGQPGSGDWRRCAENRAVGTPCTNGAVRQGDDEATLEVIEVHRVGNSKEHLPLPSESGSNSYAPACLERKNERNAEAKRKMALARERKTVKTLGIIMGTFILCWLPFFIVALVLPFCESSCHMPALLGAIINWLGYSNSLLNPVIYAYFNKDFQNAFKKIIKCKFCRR
Summary of the method: (§1)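 [3H]5-HT binding to 5-HT1 sites. The 5-HT1A component was distinguished by masking 5-HT1A sites with 1 µM S-spiroxatrine. Values are geometric means.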

[2] = biological target: 5-hydroxytryptamine receptor 1B (Rattus norvegicus, UniProt P28564); assay: Inhibition of [3H]5-HT binding to 5-hydroxytryptamine 1B receptor; summary of the method: as §1
[3] = biological target: Serotonin 2 (5-HT2) receptor (Rattus norvegicus, UniProt P30994+P08909+P14842); assay: Displacement of [3H]ketanserin from 5-hydroxytryptamine 2 receptor; format: protein assay

Chain of 5-hydroxytryptamine receptor 1B (P28564 whole entry): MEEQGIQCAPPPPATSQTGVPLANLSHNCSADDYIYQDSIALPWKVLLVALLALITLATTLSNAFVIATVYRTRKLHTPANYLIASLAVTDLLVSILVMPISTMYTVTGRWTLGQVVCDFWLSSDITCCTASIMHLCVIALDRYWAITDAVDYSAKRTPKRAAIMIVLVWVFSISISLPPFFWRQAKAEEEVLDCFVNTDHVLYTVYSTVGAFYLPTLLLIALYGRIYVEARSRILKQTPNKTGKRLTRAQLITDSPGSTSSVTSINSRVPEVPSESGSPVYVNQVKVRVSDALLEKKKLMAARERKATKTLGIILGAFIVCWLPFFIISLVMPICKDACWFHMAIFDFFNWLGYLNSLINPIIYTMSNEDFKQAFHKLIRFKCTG

Structure (SMILES)	Ki [1]	Ki [2]	Ki [3]
COc1cccc2c1C1CCN(CCCN3C(=O)c4ccccc4S3(=O)=O)CC1C2 (stereo not given)	0.891 nM	845 nM	3 nM
COc1cccc2c1[C@@H]1CCN(CCCN3C(=O)CC4(CCCC4)CC3=O)C[C@@H]1C2	692 nM	96400 nM	17.4 nM
COc1cccc2c1[C@@H]1CCN(CCCCN3C(=O)CC4(CCCC4)CC3=O)C[C@H]1C2	1.65 nM	800 nM	9.3 nM
CCCN1CC[C@H]2c3c(cccc3OC)C[C@H]2C1		48500 nM	965 nM
COc1cccc2c1[C@@H]1CCN(CCCN3C(=O)CC4(CCCC4)CC3=O)C[C@H]1C2	51.2 nM	7360 nM	15.9 nM
COc1cccc2c1C1CCN(CCNC(=O)c3ccc(F)cc3)CC1C2 (stereo not given)	0.588 nM	888 nM	28.9 nM
COc1cccc2c1[C@@H]1CCN(CCCCN3C(=O)CC4(CCCC4)CC3=O)C[C@@H]1C2	54.5 nM	13600 nM	35.9 nM
CCCN(CCC)C1CCc2cccc(O)c2C1 (stereo not given) [8-OH-DPAT]			> 10000 nM
COc1cccc2c1C1CCN(CCCCN3C(=O)C4C5C=CC(C6C=CC65)C4C3=O)CC1C2.Cl (trans isomer)	3.6 nM	1310 nM	2.58 nM
CCCN1CC[C@H]2c3c(cccc3OC)C[C@@H]2C1	76.2 nM	5010 nM	688 nM
COc1cccc2c1C1CCN(CCCCN3C(=O)c4ccccc4S3(=O)=O)CC1C2 (stereo not given)	1.98 nM	325 nM	33.4 nM
